{
  "source": "ChEMBL document CHEMBL5678798",
  "about": "(Clin Cancer Res, 2009)",
  "key": {"[1]": {"system": "MX1", "assay": "Antiproliferative activity against human MX1 cells assessed as reduction in cell viability after 72 hrs by CellTiter-Glo assay", "assay_type": "functional, cell-based", "conditions": "MX1, 72 h", "method_in_brief": "(§1)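 Cells seeded in 96-well plates, left overnight at 37°C, then exposed to a range of test concentrations for 72 h. Viability read by CellTiter-Glo luminescence; IC50 from four-parameter curve fit. Lines kept at 37°C, 5% CO2, in recommended growth medium.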"}, "[2]": {"target": "FKBP12A/mTOR (Homo sapiens) (UniProt P62942+P42345)", "sequence (P62942 2-108 limits assumed, other chains not shown)": "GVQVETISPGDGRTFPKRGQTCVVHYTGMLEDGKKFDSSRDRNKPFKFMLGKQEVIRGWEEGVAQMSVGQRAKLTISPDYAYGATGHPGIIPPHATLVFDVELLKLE", "assay": "Inhibition of human mTOR/FKBP12 at 3 uM by filter binding assay relative to control", "assay_type": "protein-complex assay"}, "[3]": {"target": "Tyrosine-protein kinase SYK (Homo sapiens, UniProt P43405)", "assay": "Inhibition of SYK (unknown origin)"}, "[4]": {"target": "Ephrin type-A receptor 5 (Homo sapiens) (UniProt P54756)", "assay": "Inhibition of N-terminal His6-tagged human EphA5 expressed in baculovirus infected Sf21 cells at 0.3 uM by filter binding assay relative to control", "method_in_brief": "(§2)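 Outsourced single-concentration screen in a commercial panel of 233 protein kinases, run as radiometric filter-binding activity assays. Test agent was tested at 0.3 or 3 µmol/L, as given in each line, from a 10 mmol/L DMSO stock. Activity is expressed as percent inhibition relative to control.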"}, "[5]": {"assay": "Inhibition of N-terminal His6-tagged recombinant full-length human CDK5/N-terminal GST-tagged recombinant full-length human p35 expressed in baculovirus infected Sf21 cells at 3 uM by filter binding assay relative to control", "conditions": "condition cancer", "method_in_brief": "as §2"}, "[6]": {"target": "Phosphatidylinositol 4,5-bisphosphate 3-kinase catalytic subunit beta isoform (Homo sapiens, UniProt P42338)", "sequence (P42338 whole entry, canonical isoform)": "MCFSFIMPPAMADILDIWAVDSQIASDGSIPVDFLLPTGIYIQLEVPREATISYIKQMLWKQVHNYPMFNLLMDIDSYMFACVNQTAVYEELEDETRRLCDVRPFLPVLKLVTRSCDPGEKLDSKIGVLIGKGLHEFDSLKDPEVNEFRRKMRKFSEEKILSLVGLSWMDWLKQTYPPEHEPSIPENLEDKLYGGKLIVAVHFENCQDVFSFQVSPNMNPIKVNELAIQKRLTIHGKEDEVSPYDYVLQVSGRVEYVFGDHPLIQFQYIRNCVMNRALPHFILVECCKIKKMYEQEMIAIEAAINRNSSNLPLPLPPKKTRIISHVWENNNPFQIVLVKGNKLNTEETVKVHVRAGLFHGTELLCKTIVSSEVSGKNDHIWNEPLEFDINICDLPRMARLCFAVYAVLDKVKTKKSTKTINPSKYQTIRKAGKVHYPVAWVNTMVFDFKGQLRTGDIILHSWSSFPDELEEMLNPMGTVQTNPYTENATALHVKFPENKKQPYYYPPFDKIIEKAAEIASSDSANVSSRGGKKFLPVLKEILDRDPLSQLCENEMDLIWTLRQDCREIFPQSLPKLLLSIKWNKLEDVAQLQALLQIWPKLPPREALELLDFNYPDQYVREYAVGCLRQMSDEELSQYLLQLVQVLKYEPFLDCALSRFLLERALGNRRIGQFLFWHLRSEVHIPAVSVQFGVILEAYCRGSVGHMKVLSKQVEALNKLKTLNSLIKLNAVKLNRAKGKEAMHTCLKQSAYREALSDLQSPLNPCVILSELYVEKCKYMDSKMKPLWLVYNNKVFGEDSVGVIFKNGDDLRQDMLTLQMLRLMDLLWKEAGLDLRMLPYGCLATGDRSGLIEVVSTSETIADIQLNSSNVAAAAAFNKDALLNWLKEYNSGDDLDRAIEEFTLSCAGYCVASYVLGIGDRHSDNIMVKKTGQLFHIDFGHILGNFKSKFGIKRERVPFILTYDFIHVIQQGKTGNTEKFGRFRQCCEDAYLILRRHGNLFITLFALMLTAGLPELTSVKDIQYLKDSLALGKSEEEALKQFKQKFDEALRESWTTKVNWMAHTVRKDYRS", "assay": "Inhibition of PI3Kbeta (unknown origin)"}, "[7]": {"target": "Insulin-like growth factor 1 receptor (Homo sapiens, UniProt P08069)", "assay": "Inhibition of N-terminal 6His-tagged recombinant human IGF-1R (959 to end residues) expressed in baculovirus infected Sf21 cells by filter binding assay"}, "[8]": {"target": "Serine/threonine-protein kinase pim-3 (Homo sapiens) (UniProt Q86V86)", "assay": "Inhibition of N-terminal 6His-tagged recombinant human Pim-3 expressed in baculovirus infected Sf21 cells at 0.3 uM by filter binding assay relative to control", "method_in_brief": "as §2"}, "[9]": {"target": "Death-associated protein kinase 2 (Homo sapiens) (UniProt Q9UIK4)", "sequence (Q9UIK4 whole entry, looked up)": "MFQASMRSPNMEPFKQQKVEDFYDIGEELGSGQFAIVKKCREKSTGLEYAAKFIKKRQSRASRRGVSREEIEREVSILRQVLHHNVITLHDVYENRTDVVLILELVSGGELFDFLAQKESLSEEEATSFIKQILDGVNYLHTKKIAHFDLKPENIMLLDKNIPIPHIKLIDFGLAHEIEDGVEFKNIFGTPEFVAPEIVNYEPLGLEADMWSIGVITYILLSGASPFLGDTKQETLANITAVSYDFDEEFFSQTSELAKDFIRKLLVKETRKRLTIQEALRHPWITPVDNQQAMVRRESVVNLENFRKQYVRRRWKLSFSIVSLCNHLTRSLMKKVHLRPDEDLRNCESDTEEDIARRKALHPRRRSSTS", "assay": "Inhibition of N-terminal GST-tagged recombinant human full length DAPK2 expressed in baculovirus infected Sf21 cells at 3 uM by filter binding assay relative to control", "method_in_brief": "as §2"}, "[10]": {"system": "MHH-ES-1", "assay": "Antiproliferative activity against human MHH-ES-1 cells assessed as reduction in cell viability after 72 hrs by CellTiter-Glo assay", "assay_type": "functional, cell-based", "conditions": "MHH-ES-1, 72 h", "method_in_brief": "as §1"}, "[11]": {"target": "Mitogen-activated protein kinase kinase kinase 5 (Homo sapiens, UniProt Q99683)", "sequence (Q99683 whole entry)": "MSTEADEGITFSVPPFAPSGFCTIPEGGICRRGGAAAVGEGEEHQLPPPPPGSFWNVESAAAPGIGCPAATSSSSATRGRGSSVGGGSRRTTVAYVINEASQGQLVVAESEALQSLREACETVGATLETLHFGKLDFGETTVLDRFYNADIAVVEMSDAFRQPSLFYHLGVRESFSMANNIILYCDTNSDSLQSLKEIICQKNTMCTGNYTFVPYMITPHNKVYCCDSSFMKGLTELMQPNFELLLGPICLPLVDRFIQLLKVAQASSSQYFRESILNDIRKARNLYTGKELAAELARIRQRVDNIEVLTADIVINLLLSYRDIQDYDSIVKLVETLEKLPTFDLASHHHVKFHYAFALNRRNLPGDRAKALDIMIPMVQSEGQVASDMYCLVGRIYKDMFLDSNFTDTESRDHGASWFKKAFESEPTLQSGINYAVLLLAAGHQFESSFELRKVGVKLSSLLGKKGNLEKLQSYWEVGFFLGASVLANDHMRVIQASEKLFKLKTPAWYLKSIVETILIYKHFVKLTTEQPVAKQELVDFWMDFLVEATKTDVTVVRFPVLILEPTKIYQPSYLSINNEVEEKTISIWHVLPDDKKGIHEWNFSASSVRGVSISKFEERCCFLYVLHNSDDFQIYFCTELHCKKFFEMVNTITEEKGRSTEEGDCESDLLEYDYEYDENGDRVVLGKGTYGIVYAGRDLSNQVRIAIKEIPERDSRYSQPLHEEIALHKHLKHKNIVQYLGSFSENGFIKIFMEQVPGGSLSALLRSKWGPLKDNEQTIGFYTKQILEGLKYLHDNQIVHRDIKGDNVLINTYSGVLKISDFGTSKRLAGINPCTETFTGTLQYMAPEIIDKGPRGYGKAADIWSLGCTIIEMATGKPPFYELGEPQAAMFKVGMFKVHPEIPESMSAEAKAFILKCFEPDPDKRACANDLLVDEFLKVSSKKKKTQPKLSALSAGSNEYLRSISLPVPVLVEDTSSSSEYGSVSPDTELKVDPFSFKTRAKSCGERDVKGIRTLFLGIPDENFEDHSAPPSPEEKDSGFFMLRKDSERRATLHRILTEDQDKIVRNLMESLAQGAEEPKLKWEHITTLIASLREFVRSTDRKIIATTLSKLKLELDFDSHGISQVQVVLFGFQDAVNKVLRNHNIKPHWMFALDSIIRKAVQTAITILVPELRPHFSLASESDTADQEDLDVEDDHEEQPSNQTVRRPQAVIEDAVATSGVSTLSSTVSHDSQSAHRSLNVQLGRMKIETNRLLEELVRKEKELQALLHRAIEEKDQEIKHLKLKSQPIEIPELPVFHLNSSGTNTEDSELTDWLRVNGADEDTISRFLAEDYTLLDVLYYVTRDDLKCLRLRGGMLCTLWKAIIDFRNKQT", "assay": "Inhibition of ASK1 (unknown origin)"}, "[12]": {"species": "Rattus norvegicus", "assay": "Inhibition of recombinant rat AMPK at 0.3 uM by filter binding assay relative to control"}, "[13]": {"target": "Glycogen synthase kinase-3 beta (Homo sapiens, UniProt P49841)", "assay": "Inhibition of GSK3beta (unknown origin)"}, "[14]": {"target": "Serine/threonine-protein kinase Nek11 (Homo sapiens) (UniProt Q8NG66)", "sequence (Q8NG66 whole entry)": "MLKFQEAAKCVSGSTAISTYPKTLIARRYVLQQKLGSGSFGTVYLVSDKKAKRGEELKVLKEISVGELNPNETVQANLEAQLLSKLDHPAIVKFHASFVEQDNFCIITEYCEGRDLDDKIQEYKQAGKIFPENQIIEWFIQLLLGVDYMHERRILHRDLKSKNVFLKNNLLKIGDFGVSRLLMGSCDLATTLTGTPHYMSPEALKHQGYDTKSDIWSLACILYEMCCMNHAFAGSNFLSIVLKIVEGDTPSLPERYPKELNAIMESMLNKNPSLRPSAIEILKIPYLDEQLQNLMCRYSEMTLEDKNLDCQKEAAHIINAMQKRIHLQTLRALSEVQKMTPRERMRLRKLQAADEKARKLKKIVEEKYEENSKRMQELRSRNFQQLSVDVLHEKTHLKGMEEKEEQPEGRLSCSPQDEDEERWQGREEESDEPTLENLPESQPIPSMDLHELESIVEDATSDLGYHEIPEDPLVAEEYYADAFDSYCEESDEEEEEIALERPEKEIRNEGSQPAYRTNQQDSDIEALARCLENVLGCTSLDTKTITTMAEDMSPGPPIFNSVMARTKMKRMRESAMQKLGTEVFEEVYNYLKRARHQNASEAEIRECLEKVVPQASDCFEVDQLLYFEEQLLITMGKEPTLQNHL", "assay": "Inhibition of 6His-tagged recombinant human full-length NEK11 expressed in baculovirus infected Sf21 cells at 0.3 uM by filter binding assay relative to control", "method_in_brief": "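KinaseProfiler panel of 233 kinases: radiometric filter-binding activity assays with compound at 0.3 or 3 µmol/L. Read-out is percent inhibition.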"}, "[15]": {"system": "NCI-H929", "assay": "Induction of cell cycle arrest in human NCI-H929 cells assessed as cells accumulation at G1 phase at 1 umol/L incubated for 48 hrs by propidium iodide staining based flow cytometric analysis (reference value: 42%)", "assay_type": "functional", "conditions": "dose 1 µmol/L, at 1 µM", "method_in_brief": "(§3)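 COLO 205, MCF-7 or NCI-H929 cells seeded in 96-well plates overnight at 37°C, then exposed to DMSO or increasing compound concentrations for 24 or 48 h. Fixed and stained with propidium iodide (Vindelov method), then analysed by flow cytometry for sub-G1, G1, S and G2-M fractions. Experiment repeated twice.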"}, "[16]": {"system": "MCF7", "assay": "Induction of cell cycle arrest in human MCF7 cells assessed as increase in cells accumulation at G1 phase at 0.03 to 10 uM incubated for 24 to 48 hrs by propidium iodide staining based flow cytometric analysis", "assay_type": "functional", "conditions": "dose 0.03-10 µM, time lower 24.0 hrs, time upper […]", "method_in_brief": "as §3"}, "[17]": {"target": "Protein kinase C iota type (Homo sapiens) (UniProt P41743)", "sequence (P41743 whole entry)": "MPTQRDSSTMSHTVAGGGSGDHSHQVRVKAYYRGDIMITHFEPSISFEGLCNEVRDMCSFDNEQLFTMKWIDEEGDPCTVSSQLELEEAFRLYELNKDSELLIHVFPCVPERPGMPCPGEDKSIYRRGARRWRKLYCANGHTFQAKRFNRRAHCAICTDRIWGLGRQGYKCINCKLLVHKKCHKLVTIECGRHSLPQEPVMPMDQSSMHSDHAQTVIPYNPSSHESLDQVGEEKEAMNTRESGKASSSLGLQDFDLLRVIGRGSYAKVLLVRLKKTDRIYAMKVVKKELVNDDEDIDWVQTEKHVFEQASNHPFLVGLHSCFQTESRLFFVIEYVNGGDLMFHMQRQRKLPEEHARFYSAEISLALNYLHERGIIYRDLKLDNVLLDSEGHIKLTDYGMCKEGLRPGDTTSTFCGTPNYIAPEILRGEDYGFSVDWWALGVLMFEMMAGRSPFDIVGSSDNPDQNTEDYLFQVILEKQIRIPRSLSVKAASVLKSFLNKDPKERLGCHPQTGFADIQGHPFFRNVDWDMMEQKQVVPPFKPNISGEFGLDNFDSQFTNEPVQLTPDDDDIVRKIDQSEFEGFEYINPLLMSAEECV", "assay": "Inhibition of N-terminal His6-tagged recombinant full-length human PKCiota expressed in Sf21 cells at 0.3 uM by filter binding assay relative to control", "method_in_brief": "as §2"}, "[18]": {"target": "Tyrosine-protein kinase Lck (Homo sapiens, UniProt P06239)", "sequence (P06239 whole entry)": "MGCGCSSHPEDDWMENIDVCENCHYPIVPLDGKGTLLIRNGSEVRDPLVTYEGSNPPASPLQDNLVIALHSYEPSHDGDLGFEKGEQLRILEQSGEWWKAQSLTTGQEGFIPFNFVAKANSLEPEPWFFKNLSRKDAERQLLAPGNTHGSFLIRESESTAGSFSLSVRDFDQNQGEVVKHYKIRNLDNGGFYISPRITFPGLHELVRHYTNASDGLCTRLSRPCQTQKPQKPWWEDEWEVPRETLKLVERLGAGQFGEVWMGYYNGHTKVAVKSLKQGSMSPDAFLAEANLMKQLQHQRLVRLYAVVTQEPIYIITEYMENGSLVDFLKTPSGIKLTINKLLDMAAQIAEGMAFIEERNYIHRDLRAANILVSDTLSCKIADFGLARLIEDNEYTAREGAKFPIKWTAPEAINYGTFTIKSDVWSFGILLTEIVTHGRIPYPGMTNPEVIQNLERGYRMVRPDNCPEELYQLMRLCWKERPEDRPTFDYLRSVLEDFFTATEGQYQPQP", "assay": "Inhibition of LCK (unknown origin)"}, "[19]": {"assay": "Toxicity in nu/nu CD-1 mouse xenografted with human HT-29 cells assessed as reduction in body weight at 30 mg/kg, po for 21 days relative to control", "assay_type": "organism-based", "conditions": "in vivo, 504 h, time 21 day"}, "[20]": {"system": "MCF7", "assay": "Induction of cell cycle arrest in human MCF7 cells assessed as cells accumulation at S phase at 1 umol/L incubated for 48 hrs by propidium iodide staining based flow cytometric analysis (reference value: 10%)", "assay_type": "functional", "conditions": "dose 1 µmol/L, at 1 µM", "method_in_brief": "as §3"}, "[21]": {"system": "SK-N-MC", "assay": "Antiproliferative activity against human SK-N-MC cells assessed as reduction in cell viability after 72 hrs by CellTiter-Glo assay", "assay_type": "functional, cell-based", "method_in_brief": "as §1"}, "[22]": {"assay": "Antitumor activity against mouse NIH-3T3/LISN cells implanted in nu/nu CD-1 mouse assessed as reduction in tumor growth at 30 mg/kg, po for 21 days relative to control", "assay_type": "functional", "conditions": "504 h, time 21 day, read-out: TGI", "method_in_brief": "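Exponentially growing cells implanted s.c. in the right flank of 8–10-wk-old female athymic nu/nu CD-1 mice. At 150–200 mm3, block-randomized by tumor size into groups of eight. Oral dosing once or twice daily for 21 d; vehicle 20% sulfobutylether-β-cyclodextrin, pH 3.5. Calipers twice weekly; volume = length×width²/2. Growth inhibition = 100×[1 − treated growth/vehicle growth].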"}, "[23]": {"assay": "In vivo inhibition of IGF1R in mouse NIH-3T3/LISN cells implanted in IGF1-stimulated nu/nu CD-1 mouse assessed as reduction in IGF1R phosphorylation at 3 mg/kg, po pretreated for 4 hrs followed by IGF1 stimulation and measured after 10 min by […] relative to control", "assay_type": "functional", "conditions": "4.167 h, time 250 min", "method_in_brief": "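Female nu/nu CD-1 mice, three per group, bearing ~500 mm3 tumors, given one oral dose of compound or vehicle. At 4 h, 10 µg hIGF-I i.v. via tail vein; saline controls. Tumor and blood taken 10 min later. Tumor lysates in RIPA captured on anti-IGF-IR plates and probed with europium anti-phosphotyrosine. Phospho/total IGF-IR expressed as % of ligand-stimulated control. Blood levels by LC-MS/MS.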"}, "[24]": {"assay": "Antiproliferative activity against human SR-786 cells assessed as reduction in cell viability after 72 hrs by CellTiter-Glo assay", "assay_type": "functional, cell-based", "conditions": "SR-786, 72 h", "method_in_brief": "as §1"}, "[25]": {"assay": "Antiproliferative activity against human L-82 cells assessed as reduction in cell viability after 72 hrs by CellTiter-Glo assay", "assay_type": "functional, cell-based", "conditions": "L-82, 72 h", "method_in_brief": "as §1"}},
  "note": "Activity calls are given as the source filed them. The calls are words filed in the database; no cut-off is given here.",
  "data": [
    {"smiles": "CCc1cc(Nc2nccc(-c3c(-c4ccc(OC)c(C(=O)Nc5c(F)cccc5F)c4)nc4ccccn34)n2)c(OC)cc1N1CCC(N2CCN(S(C)(=O)=O)CC2)CC1", "values": [
      {"measurement": "IC50", "setting": "[1]", "result": 0.189, "unit": "µM"},
      {"measurement": "inhibition", "setting": "[2]", "result": 4, "unit": "%"},
      {"measurement": "IC50", "setting": "[3]", "result": 3.2, "unit": "µM"},
      {"measurement": "inhibition", "setting": "[4]", "result": 11, "unit": "%"},
      {"measurement": "inhibition at 3 µM", "setting": "[5]", "result": -24, "unit": "%"},
      {"measurement": "IC50", "setting": "[6]", "result": "> 10", "unit": "µM"},
      {"measurement": "IC50", "setting": "[7]", "result": 0.058, "unit": "µM"},
      {"measurement": "inhibition", "setting": "[8]", "result": -10, "unit": "%"},
      {"measurement": "inhibition", "setting": "[9]", "result": 4, "unit": "%"},
      {"measurement": "IC50", "setting": "[10]", "result": "> 30", "unit": "µM"},
      {"measurement": "IC50", "setting": "[11]", "result": "> 25", "unit": "µM"},
      {"measurement": "inhibition", "setting": "[12]", "result": 0, "unit": "%"},
      {"measurement": "IC50", "setting": "[13]", "result": "> 25", "unit": "µM"},
      {"measurement": "inhibition", "setting": "[14]", "result": -8, "unit": "%"},
      {"measurement": "Activity", "setting": "[15]", "result": 79, "unit": "%"},
      {"measurement": "Activity", "setting": "[16]", "result": "Active"},
      {"measurement": "inhibition", "setting": "[17]", "result": 0, "unit": "%"},
      {"measurement": "IC50", "setting": "[18]", "result": 8, "unit": "µM"},
      {"measurement": "Activity", "setting": "[19]", "result": "Non-Toxic"},
      {"measurement": "Activity", "setting": "[20]", "result": 5, "unit": "%"},
      {"measurement": "IC50", "setting": "[21]", "result": 0.043, "unit": "µM"},
      {"measurement": "inhibition in vivo at 30 mg/kg", "setting": "[22]", "result": 56, "unit": "%"},
      {"measurement": "inhibition in vivo at 3 mg/kg", "setting": "[23]", "result": 75, "unit": "%"},
      {"measurement": "IC50", "setting": "[24]", "result": "> 30", "unit": "µM"},
      {"measurement": "IC50", "setting": "[25]", "result": "> 30", "unit": "µM"}
    ]}
  ]
}
